The results in this text go back to ChEMBL document CHEMBL1759916, “Bicyclo[2.2.2]octyltriazole inhibitors of 11β-hydoxysteroid dehydrogenase type 1. Pharmacological agents for the treatment of metabolic syndrome” (Bioorg Med Chem Lett, 2011).

Each structure is given as a SMILES string. Some results are limits rather than exact numbers.

In experiment [1] the test system is Mus musculus. The experiment in a line: Inhibition of 11beta-HSD1 in ICR mouse assessed as inhibition of conversion of [3H]-cortisone to [3H]-cortisol at 10 mg/kg, po administered 16 hrs before [3H]-cortisone challenge. Type of experiment: functional. An outline of the steps:
(§1)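 Mouse pharmacodynamic model. Compound given 10 mg/kg PO, then 3H-cortisone by tail vein injection 1, 4 or 16 h after dosing. […] Plasma compound levels were measured after the PD studies.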

Experiment [2] has as its system Mus musculus. The experiment in a line: Inhibition of 11beta-HSD1 in ICR mouse assessed as inhibition of conversion of [3H]-cortisone to [3H]-cortisol at 10 mg/kg, po administered 4 hrs before [3H]-cortisone challenge. Type of experiment: functional. The gist of the method: as §1
The target of experiment [3] is T1, 11-beta-hydroxysteroid dehydrogenase type 2 (Mus musculus, UniProt P51661).
T1 sequence (P51661 whole entry): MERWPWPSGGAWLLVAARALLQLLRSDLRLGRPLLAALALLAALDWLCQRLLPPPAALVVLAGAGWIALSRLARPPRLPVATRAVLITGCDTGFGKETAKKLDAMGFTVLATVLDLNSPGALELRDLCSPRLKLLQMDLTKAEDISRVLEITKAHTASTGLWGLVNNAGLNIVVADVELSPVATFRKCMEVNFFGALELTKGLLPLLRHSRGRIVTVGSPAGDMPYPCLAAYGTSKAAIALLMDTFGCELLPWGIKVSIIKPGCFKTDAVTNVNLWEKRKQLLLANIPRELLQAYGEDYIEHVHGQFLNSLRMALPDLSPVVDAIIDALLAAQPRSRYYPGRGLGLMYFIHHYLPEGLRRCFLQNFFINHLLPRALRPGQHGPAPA
Nature of the experiment: Inhibition of mouse 11beta-HSD2 expressed in CHO-K1 cells assessed as conversion of [3H]-cortisol to [3H]-cortisone by scintillation proximity assay. Type of experiment: cell-based. The gist of the method: (§2)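 Scintillation proximity assay (SPA). IC50 values are the average of two determinations.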
On the technique in general: Scintillation proximity formats need no separation of bound from free tracer.

The target in experiment [4] is 11-beta-hydroxysteroid dehydrogenase 1 (Homo sapiens, UniProt P28845). The experiment in a line: Inhibition of human 11beta-HSD1 expressed in CHO-K1 cells assessed as conversion of [3H]-cortisone to [3H]-cortisol by scintillation proximity assay. Type of experiment: cell-based. An outline of the steps: as §2
For experiment [5], the target named is T2, 11-beta-hydroxysteroid dehydrogenase type 2 (Homo sapiens, UniProt P80365).
T2 sequence (P80365 whole entry): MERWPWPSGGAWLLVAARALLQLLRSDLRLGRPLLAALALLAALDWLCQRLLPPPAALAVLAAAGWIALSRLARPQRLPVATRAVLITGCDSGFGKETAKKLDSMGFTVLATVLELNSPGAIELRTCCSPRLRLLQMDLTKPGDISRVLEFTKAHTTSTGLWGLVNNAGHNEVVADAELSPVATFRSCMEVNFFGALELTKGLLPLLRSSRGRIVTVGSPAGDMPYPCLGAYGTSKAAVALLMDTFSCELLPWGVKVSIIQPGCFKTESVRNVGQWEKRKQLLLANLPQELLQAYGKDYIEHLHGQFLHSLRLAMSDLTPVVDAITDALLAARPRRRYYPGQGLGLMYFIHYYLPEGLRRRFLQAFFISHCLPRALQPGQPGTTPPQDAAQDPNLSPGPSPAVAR
Nature of the experiment: Inhibition of human 11beta-HSD2 expressed in CHO-K1 cells assessed as conversion of [3H]-cortisol to [3H]-cortisone by scintillation proximity assay. Type of experiment: cell-based.

Experiment [6] deals with 11-beta-hydroxysteroid dehydrogenase 1 (Mus musculus, UniProt P50172). The experiment in a line: Inhibition of mouse 11beta-HSD1 expressed in CHO-K1 cells assessed as conversion of [3H]-cortisone to [3H]-cortisol by scintillation proximity assay. Type of experiment: cell-based.
Chain of 11-beta-hydroxysteroid dehydrogenase 1 (Mus musculus, UniProt P50172) (P50172 whole entry): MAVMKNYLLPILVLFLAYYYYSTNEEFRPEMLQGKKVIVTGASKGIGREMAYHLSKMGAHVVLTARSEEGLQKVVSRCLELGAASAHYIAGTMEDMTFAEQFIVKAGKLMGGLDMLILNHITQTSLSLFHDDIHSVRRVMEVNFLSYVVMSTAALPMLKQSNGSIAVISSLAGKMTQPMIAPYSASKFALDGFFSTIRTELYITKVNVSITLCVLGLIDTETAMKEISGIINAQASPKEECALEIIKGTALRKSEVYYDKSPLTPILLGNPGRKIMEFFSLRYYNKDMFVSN

Chain of 11-beta-hydroxysteroid dehydrogenase 1 (Homo sapiens, UniProt P28845) (P28845 whole entry): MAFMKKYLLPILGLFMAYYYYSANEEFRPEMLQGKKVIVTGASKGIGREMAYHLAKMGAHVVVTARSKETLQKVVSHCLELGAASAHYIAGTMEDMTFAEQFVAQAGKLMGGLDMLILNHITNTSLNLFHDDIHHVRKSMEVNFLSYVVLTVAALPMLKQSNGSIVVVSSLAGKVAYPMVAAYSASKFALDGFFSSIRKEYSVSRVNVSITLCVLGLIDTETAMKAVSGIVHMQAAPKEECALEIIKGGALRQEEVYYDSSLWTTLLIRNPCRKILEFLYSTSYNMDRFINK

The inhibition in vivo is the change of the read-out against control, counted positive when it falls. For orientation: IC50 means the point on the concentration scale where inhibition reaches its midpoint. `CCS(=O)(=O)CCC12CCC(c3nnc(-c4ccccc4Br)n3C)(CC1)CC2`: the values for the inhibition in vivo at 10 mg/kg in experiment [1] and in experiment [2] were 65% and 86%, respectively. For the same compound, the values for the IC50 in experiment [3], in experiment [4] and in experiment [5] were more than 4000 nM, 10 nM and more than 4000 nM, respectively.

Consider `CCS(=O)(=O)CCCCC12CCC(c3nnc(-c4ccccc4C(F)(F)F)n3C)(CC1)CC2`, for which the inhibition in vivo at 10 mg/kg in experiment [1] was determined as 58%; in experiment [2], 90%. For the same compound, the IC50 is 1.8 nM in experiment [6], more than 4000 nM in experiment [3], 1.6 nM in experiment [4] and more than 4000 nM in experiment [5].

Regarding `CCS(=O)(=O)CCC12CCC(c3nnc(-c4ccccc4Cl)n3C)(CC1)CC2`, the inhibition in vivo at 10 mg/kg was found to be 74% in experiment [1] and 87% in experiment [2]. The IC50 in experiment [3] is more than 4000 nM; in experiment [4], 7.5 nM; in experiment [5], more than 4000 nM.

As for `CCS(=O)(=O)CCC12CCC(c3nnc(-c4ccccc4F)n3C)(CC1)CC2`, the IC50 in experiment [3] and in experiment [5] was more than 4000 nM each time.

Regarding `CCS(=O)(=O)CCC12CCC(c3nnc(-c4cccc(Cl)c4)n3C)(CC1)CC2`, the IC50 in experiment [6] is 1100 nM; in experiment [3], more than 4000 nM; in experiment [4], 900 nM; in experiment [5], more than 4000 nM.

In the case of `Cn1c(-c2ccccc2C(F)(F)F)nnc1C12CCC(CNS(C)(=O)=O)(CC1)CC2`, the inhibition in vivo at 10 mg/kg is 27% in experiment [1] and 73% in experiment [2]. Further, the IC50 was 4 nM in experiment [6], more than 4000 nM in experiment [3], 30 nM in experiment [4] and more than 4000 nM in experiment [5].

As to `Cn1c(-c2ccccc2C(F)(F)F)nnc1C12CCC(CCS(=O)(=O)C(F)(F)F)(CC1)CC2`, the results for the inhibition in vivo at 10 mg/kg in experiment [1] and in experiment [2] were 78% and 81%, respectively. In addition, the IC50 in experiment [6] was 2.2 nM; in experiment [3], more than 4000 nM; in experiment [4], 6.1 nM; in experiment [5], more than 4000 nM.

`CCS(=O)(=O)CC12CCC(c3nnc(-c4ccccc4C(F)(F)F)n3C)(CC1)CC2`: the inhibition in vivo at 10 mg/kg in experiment [1] was determined as 80%; in experiment [2], 94%. The IC50 in experiment [6] stood at 4 nM.

Consider `Cn1c(-c2ccccc2C(F)(F)F)nnc1C12CCC(CCS(=O)(=O)C(C)(C)C)(CC1)CC2`, for which the inhibition in vivo at 10 mg/kg stood at 10% in experiment [1] and 65% in experiment [2]. Moreover, the IC50 is 6.3 nM in experiment [6], more than 4000 nM in experiment [3], 5.4 nM in experiment [4] and more than 4000 nM in experiment [5].

For `CCCS(=O)(=O)NCC12CCC(c3nnc(-c4ccccc4C(F)(F)F)n3C)(CC1)CC2`, the inhibition in vivo at 10 mg/kg came to 7% in experiment [1] and 93% in experiment [2]. Further, the IC50 was 1 nM in experiment [6], more than 4000 nM in experiment [3], 8.1 nM in experiment [4] and more than 4000 nM in experiment [5].

`CCOCC12CCC(c3nnc(-c4ccccc4C(F)(F)F)n3C)(CC1)CC2`: the inhibition in vivo at 10 mg/kg in experiment [1] was 3%; in experiment [2] it was 44%. Besides, the IC50 was 2 nM in experiment [6], more than 4000 nM in experiment [3], 4 nM in experiment [4] and more than 4000 nM in experiment [5].

As for `CCS(=O)(=O)CCCC12CCC(c3nnc(-c4ccccc4C(F)(F)F)n3C)(CC1)CC2` [MK-0736], the inhibition in vivo at 10 mg/kg in experiment [1] stood at 63%; in experiment [2], 92%. The IC50 is 2.4 nM in experiment [6], more than 4000 nM in experiment [3], 3.2 nM in experiment [4] and more than 4000 nM in experiment [5].

Consider `Cn1c(-c2ccccc2C(F)(F)F)nnc1C12CCC(COc3ccc(S(C)(=O)=O)cc3)(CC1)CC2`, for which the inhibition in vivo at 10 mg/kg in experiment [1] turned out to be 28%; in experiment [2] it was 79%. Further, the IC50 is 2 nM in experiment [6], more than 4000 nM in experiment [3], 1 nM in experiment [4] and more than 4000 nM in experiment [5].

As for `CC[S+]([O-])CCC12CCC(c3nnc(-c4ccccc4C(F)(F)F)n3C)(CC1)CC2` (centres undefined), the inhibition in vivo at 10 mg/kg was 72% in experiment [1] and 90% in experiment [2]. Further, the IC50 in experiment [6] is 10 nM; in experiment [3], more than 4000 nM; in experiment [4] it was 4.1 nM; in experiment [5], more than 4000 nM.

In the case of `COCCCCC12CCC(c3nnc(-c4ccccc4C(F)(F)F)n3C)(CC1)CC2`, the inhibition in vivo at 10 mg/kg worked out at 1% in experiment [1] and 76% in experiment [2]. Further, the IC50 is 2 nM in experiment [6], more than 4000 nM in experiment [3], 2 nM in experiment [4] and 4000 nM in experiment [5].

In the case of `CCS(=O)(=O)CCC12CCC(c3nnc(-c4ccc(Cl)cc4)n3C)(CC1)CC2`, the IC50 in experiment [6] was more than 4000 nM; in experiment [3] it was more than 4000 nM; in experiment [4], 2800 nM; in experiment [5], more than 4000 nM.

Take `CC(C)S(=O)(=O)CCC12CCC(c3nnc(-c4ccccc4C(F)(F)F)n3C)(CC1)CC2`: the inhibition in vivo at 10 mg/kg in experiment [1] turned out to be 59%; in experiment [2] it was 88%. For the same compound, the IC50 in experiment [6] was 3.6 nM; in experiment [3], more than 4000 nM; in experiment [4], 4.1 nM; in experiment [5], more than 4000 nM.

Turning to `Cn1c(-c2ccccc2C(F)(F)F)nnc1C12CCC(CCS(C)(=O)=O)(CC1)CC2`, the inhibition in vivo at 10 mg/kg in experiment [1] was found to be 63%; in experiment [2] it was 96%. Besides, the IC50 was 4.1 nM in experiment [6], more than 4000 nM in experiment [3], 11 nM in experiment [4] and more than 4000 nM in experiment [5].

With `Cn1c(-c2ccccc2C(F)(F)F)nnc1C12CCC(CCS(=O)(=O)CC(F)(F)F)(CC1)CC2`, the inhibition in vivo at 10 mg/kg in experiment [1] is 67%; in experiment [2] it was 74%. In addition, the IC50 in experiment [6] was 1.5 nM; in experiment [3] it was more than 4000 nM; in experiment [4], 3.7 nM; in experiment [5] it was 1600 nM.

Regarding `Cn1c(-c2ccccc2C(F)(F)F)nnc1C12CCC(CCS(=O)(=O)c3ccccc3)(CC1)CC2`, the values for the inhibition in vivo at 10 mg/kg in experiment [1] and in experiment [2] were 6% and 69%, respectively. Further, the IC50 in experiment [6] is 1.6 nM; in experiment [3] it was more than 4000 nM; in experiment [4], 4.4 nM; in experiment [5], more than 4000 nM.

Take `CCSCCC12CCC(c3nnc(-c4ccccc4C(F)(F)F)n3C)(CC1)CC2`: the figures for the inhibition in vivo at 10 mg/kg in experiment [1] and in experiment [2] were 72% and 79%, respectively. The IC50 in experiment [6] was 3.9 nM; in experiment [3], more than 4000 nM; in experiment [4], 3.3 nM; in experiment [5], more than 4000 nM.

Regarding `CCCS(=O)(=O)CCC12CCC(c3nnc(-c4ccccc4C(F)(F)F)n3C)(CC1)CC2`, the inhibition in vivo at 10 mg/kg in experiment [1] was 47%; in experiment [2], 89%. Also, the IC50 in experiment [6] was 6.7 nM; in experiment [3], more than 4000 nM; in experiment [4] it was 5.1 nM; in experiment [5] it was more than 4000 nM.

Regarding `CCS(=O)(=O)CCC12CCC(c3nnc(-c4ccccc4C)n3C)(CC1)CC2`, the inhibition in vivo at 10 mg/kg in experiment [1] came out at 30%; in experiment [2], 86%. The IC50 in experiment [3] and in experiment [5] was more than 4000 nM each time.

Regarding `CCS(=O)(=O)CCC12CCC(c3nnc(-c4ccc(O)cc4Cl)n3C)(CC1)CC2`, the figures for the inhibition in vivo at 10 mg/kg in experiment [1] and in experiment [2] were 14% and 26%, respectively. Moreover, the IC50 was 3 nM in experiment [6], more than 4000 nM in experiment [3], 2.8 nM in experiment [4] and more than 4000 nM in experiment [5].
